Screening data from PubChem BioAssay.
E-sel inducer: induces E-selectin expression in human endothelial cells. P16581. HUVEC E-selectin immunofluorescence imaging; normalized: neutral wells 0, TNF-alpha wells 100. activation, % at 7.58 µM. 260,000 tested, 0.37% active;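 active = mean E-selectin-positive cell signal at least 10% of the positive control, reached in at least 60% of replicates, without over 20% cell loss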
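Material: HUVEC primary endothelial cells; Amount: 3,000 cells per well; Dosing: single concentration; Medium: EGM-2 growth medium on 0.1% gelatin-coated wells; Read-out basis: percent E-selectin-positive cells; Signal: immunofluorescence imaging; Control set: TNF-alpha, DMSO.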
ERAP1 HTS inh: blocks human ERAP1 aminopeptidase activity. 340,000 tested, 0.15% active. recombinant ERAP1, Leu-AMC fluorescence, 60 min. inhibition, % at 10.7 µM;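 active = mean replicate inhibition of at least 30%, or all replicates individually reaching that 30% level; inactive = mean below 30% and not every replicate reaching it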;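 also: 0% = neutral control wells and 100% = L-leucinethiol positive control wells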
PglD DTNB: PglD (C. jejuni) enzyme inhibition; inhibition, % at 12.5 µM; 360,000 tested, 0.098% active; purified PglD enzyme, DTNB colorimetric CoA detection; in the data active = inhibition above about 16%, passing the limit was not always enough
DENV2 CPE rescue: protects cells from dengue virus 2 cytopathic effect | DENV2-infected cells, cytopathic effect rescue, plate reader | CPE inhibition, % at 9.99 µM | 350,000 tested, 1.7% active | AID 651640; in the data active = CPE inhibition above about 20%, passing the limit was not always enough; tested in BHK-21 cells;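 also: 0% = median of neutral control wells and 100% = median of positive control wells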
SIRT5 block: blocks human SIRT5 desuccinylation of peptide; 330,000 tested, 1.1% active; Q9NXA8; Purified SirT5, succinyl-peptide AMC, trypsin-coupled fluorescence; inhibition, % at 15 µM; in the data active = inhibition above about 15%
Target sequence (Q9NXA8 whole entry, looked up): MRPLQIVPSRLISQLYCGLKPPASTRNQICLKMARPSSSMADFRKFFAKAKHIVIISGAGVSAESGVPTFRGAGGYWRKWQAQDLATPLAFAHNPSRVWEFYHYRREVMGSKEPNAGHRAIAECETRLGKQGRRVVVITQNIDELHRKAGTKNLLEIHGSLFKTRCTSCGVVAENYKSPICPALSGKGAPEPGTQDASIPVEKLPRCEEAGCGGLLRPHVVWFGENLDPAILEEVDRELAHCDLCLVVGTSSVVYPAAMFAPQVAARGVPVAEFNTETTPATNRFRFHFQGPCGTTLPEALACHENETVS
Starred values were filed as active, the others as inactive; ? = inconclusive; nt = not tested or not shown; ! = a repeat was not active. Rows were chosen to be rich in hits. Some 2.5% of all compounds tested hit in one or more screens of this group.

SMILES	E-sel inducer	ERAP1 HTS inh	PglD DTNB	DENV2 CPE rescue	SIRT5 block
O=C(Cn1cnc2c(OCc3ccccc3)ncnc21)NCC1CCCO1 (stereo unspecified)	0	-3	1	3	-2
CCOC(=O)C1C(c2cccs2)NC(=O)NC1(O)C(F)(F)F (stereo unspecified)	nt	-1	nt	11	17*
CC(C)(C)c1ccc(C(=O)N/C(=C\c2cccc([N+](=O)[O-])c2)C(=O)Nc2cccc(C(=O)O)c2)cc1	0	2	36*	2	2
C[C@@H]1CN([C@@H](C)CO)C(=O)Cc2cc(NS(=O)(=O)c3ccc(Cl)cc3)ccc2O[C@H]1CN(C)S(=O)(=O)c1ccc(F)cc1	0	2	0	-6	3
C[C@H](CO)N1C[C@H](C)[C@@H](CN(C)C(=O)Nc2ccc3c(c2)OCO3)Oc2c(NS(=O)(=O)c3ccccc3)cccc2C1=O	0	-1	2	28*!	1
Cc1ccc(S(=O)(=O)N2CCOCC2)cc1C(=O)NC1CCCCC1	nt	nt	-4	nt	nt
O=C(O)CCc1ccc(-c2ccccc2)n1NC(=O)c1ccco1	nt	nt	3	nt	nt
CC(C)CNC(=O)C(=O)NCC1OCCCN1S(=O)(=O)c1ccc2c(c1)OCCO2 (stereo unspecified)	1	1	-4	-1	-1
CCNC(=O)[C@@H]1[C@@H](CO)[C@@H]2Cn3c(ccc(-c4cccnc4)c3=O)[C@@H]2N1Cc1ccc2c(c1)OCO2	0	-2	3	-2	23*
CCCN1C[C@@H](C)[C@@H](OC)CN(C)C(=O)c2ccc(NC(=O)C3CCOCC3)cc2OC[C@H]1C	0	-6	6	-4	4
Cc1ccc(S(=O)(=O)Nc2ccc3c(c2)C(=O)N([C@@H](C)CO)C[C@H](C)[C@@H](CN(C)S(C)(=O)=O)OCCCC[C@H](C)O3)cc1	0	3	0	29*	1
C(=C\c1ccc(C2[C@@H]3CN(Cc4cocn4)C[C@H]2N3)cc1)/c1ccccc1 (stereo partly specified)	0	nt	nt	30*!	nt
OCC1(CO)COC2(CCCC2)N1	nt	nt	-2	nt	nt
COc1cc(NS(=O)(=O)c2ccc(C)cc2)c2c(c1N)C(=O)c1ccccc1C2=O	127*	1	0	6	-6
O=C(O)c1ccccc1-c1ccc(C=c2sc3nc4cc(Br)cnc4n3c2=O)o1	1	14	3	?	30*
N#Cc1ccc(NC(=O)c2cc(S(=O)(=O)N3CCOCC3)ccc2N2CCCC2)cc1	6	0	10	-10	4
CS(=O)(=O)N(CC(=O)N1CCCCC1)Cc1ccccc1	nt	-2	3	9	17*
O=C(NC1CCCC1)c1cc2c(ccc3ccccc32)o1	nt	nt	2	nt	nt
S=c1nccc(-c2cccs2)[nH]1	7	1	3	2	15*
Cc1ccc(S(=O)(=O)N(C)C[C@@H]2OCCCC[C@@H](C)Oc3ccc(NC(=O)C4CCCCC4)cc3C(=O)N([C@@H](C)CO)C[C@H]2C)cc1	1	nt	-1	-1	nt
Cc1cc(OC(=O)c2ccccc2[N+](=O)[O-])c([N+](=O)[O-])c(=O)[nH]1	0	-4	-5	3	-1
O=S(=O)(O)c1cc(O)c2ccc(Nc3ccccc3)cc2c1	nt	40*	0	12	nt
Cc1ccc(S(=O)(=O)Nc2ccc3c(c2)C(=O)N([C@@H](C)CO)C[C@H](C)[C@H](CN(C)S(C)(=O)=O)OCCCC[C@@H](C)O3)cc1	1	4	-1	2	3
O=C(Nc1ccccc1C(=O)N1CCOCC1)c1cc2ccccc2o1	nt	-2	-2	2	30*
CCC(C)NC(=O)c1cn(CC)c2ccc(S(=O)(=O)N3CCCCC3)cc2c1=O (stereo unspecified)	0	-1	3	10	-3
C[C@@H]1CN([C@H](C)CO)C(=O)c2cccc(NS(C)(=O)=O)c2O[C@H]1CN(C)CC1CCCCC1	1	3	2	-8	3
Clc1ccccc1CN1CCN(/N=C/C=C\c2ccco2)CC1	nt	3	nt	-1	28*
CC(C)CCOc1ccc(C(=O)N2CCN(c3ncccn3)CC2)cc1	0	-1	-1	-1	-3
Cc1cccc(C)c1-n1nnnc1-c1nc2ccccc2[nH]c1=O	49*	nt	nt	10	2
COc1ccc(Cn2c(=O)[nH]c3cc(C(=O)NCCc4ccc(S(N)(=O)=O)cc4)ccc3c2=O)cc1	nt	0	nt	3	-2
